APJ antag – antagonists of human apelin receptor APJ, primary screen, CHO-K1 cells, beta-arrestin complementation, luminescence | hit rate 0.32% among 330,000 | P35414 | inhibition, % at 20 µM;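 active = inhibition above about 40% at 20 µM, limit read from the data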;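 note: cells challenged with 10 nM apelin-13 agonist together with compound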
APJ agonist – agonists of human apelin receptor APJ, primary screen, CHO-K1 cells, PathHunter beta-arrestin, luminescence; P35414; 0% DMSO wells, 100% apelin; activation, % at 20 µM; hit rate 0.11% among 330,000; AID 2520, 2010;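 active = activation more than six SD over the plate average, tested at 20 µM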
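Incubation: overnight seeding, 90 min compound at 25 °C, 1 h detection; test system: PathHunter CHO-K1 APJ (AGTRL-1) beta-arrestin reporter cells; amount: 1000 cells/well; doses: one dose, 20 µM compound, 1% DMSO; measured by: beta-gal luminescence; measure: agonist-driven arrestin binding to APJ; benchmarks: negative DMSO alone, positive Apelin-13 at 10 nM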
CCR6 antag – CCR6 receptor antagonists, primary screen, cell-based, CHO-K1, luminescence, beta-arrestin, uHTS; CHO-K1 CCR6 PathHunter beta-arrestin, CCL20-stimulated; inhibition, % at 20 µM; hit rate 0.49% among 340,000; AID 493098, 2011;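 active = compounds whose inhibition of the agonist-driven luminescence signal at 20 µM reaches about 50%, limit read from the data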;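 note: cells stimulated with CCL20 at 14 nM final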
Target sequence (P51684 whole entry, looked up): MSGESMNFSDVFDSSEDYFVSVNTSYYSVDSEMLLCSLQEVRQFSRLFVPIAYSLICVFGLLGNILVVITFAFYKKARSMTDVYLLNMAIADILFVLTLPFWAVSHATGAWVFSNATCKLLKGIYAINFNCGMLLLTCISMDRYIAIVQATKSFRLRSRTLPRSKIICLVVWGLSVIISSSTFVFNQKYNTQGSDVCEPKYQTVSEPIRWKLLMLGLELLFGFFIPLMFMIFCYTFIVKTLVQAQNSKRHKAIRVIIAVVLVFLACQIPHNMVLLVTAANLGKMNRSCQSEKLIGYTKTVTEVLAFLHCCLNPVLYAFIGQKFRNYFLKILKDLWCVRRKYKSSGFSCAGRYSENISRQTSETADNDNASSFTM
CXCR6 block – CXCR6 receptor inhibitors, primary screen, cell-based, beta-arrestin, luminescence, CHO-K1 PathHunter, 1536-well. hit rate 0.36% among 360,000. C-X-C chemokine receptor type 6 (Homo sapiens), O00574. inhibition, % at 20 µM; in the data active = inhibition above about 34%, passing the limit was not always enough;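 note: antagonist mode with CXCL16 agonist at 10 nM final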
EBI2 antag – EBI2 receptor antagonists, beta-arrestin recruitment, primary screen, cell-based, luminescence, 7a,25-OHC stimulation, uHTS; G-protein coupled receptor 183 (Homo sapiens), P32249; 7a,25-OHC stimulated; inhibition, % at 5 µM; hit rate 0.81% among 360,000; in the data active = inhibition above about 38%;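 note: enzyme fragment complementation signal reports receptor beta-arrestin coupling in cells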
Numbers stand for hits; – = inactive; · = no result shown. The list is not random: actives were taken first. Their share in the collection is about 1.5%.

SMILES | APJ antag | APJ agonist | CCR6 antag | CXCR6 block | EBI2 antag
O=C(Oc1c(Cl)cc(Cl)c2cccnc12)c1cccc([N+](=O)[O-])c1 | – | – | 68.4 | – | –
Cn1c(N)c(C(=O)c2cc(-c3ccccn3)nc3ccccc23)c(=O)[nH]c1=O | 56 | – | – | – | –
COC(=O)c1ccccc1NC1=C/C(=N\S(=O)(=O)c2cccs2)c2ccccc2C1=O | – | – | 54.0 | 42.5 | –
CCSc1nnc([C@H](Cc2ccccc2)NC(=O)OC(C)(C)C)o1 | – | – | – | – | –
COC(=O)[C@]12CCCCC=C1N(Cc1ccccc1)C(=O)[C@H](CC(=O)NCC13CC4CC(CC(C4)C1)C3)C2 | · | · | · | – | –
O=C1c2ccccc2[C@@H]2Cc3csc[n+]3[C@H]12 | · | · | · | – | –
Oc1c(Cl)cc(Cl)c2cccnc12 | · | · | 63 | 49 | –
COc1cc(C#Cc2c(-c3cncn3C)n(C)c3ccc(-c4ccc(OC)nc4)cc23)cc(OC)c1 | – | – | – | – | –
COc1ccc(NC(=O)COC(=O)CCc2nc3ccccc3c(=O)[nH]2)cc1Cl | – | – | – | – | –
O=C(CCC(=O)Nc1ccc(F)cc1)N/N=C/c1cc([N+](=O)[O-])ccc1O | – | – | 62 | – | –
CC1(C(=O)Nc2ccc3c(c2)OCO3)CCN1C(=O)CCc1ccc(Cl)cc1Cl (stereo not drawn) | · | · | · | – | –
CN(C)CC(CCC(CN(C)C)C(=O)c1ccccc1)C(=O)c1ccccc1 (stereo not drawn) | · | · | 98 | 76 | 47
CCc1nc2ccc(C(=O)Nc3cccc(OCC(=O)N(C)C)c3)cn2c1N(C)C(=O)c1cccc(OC)c1 | · | · | · | – | –
N#Cc1cc([N+](=O)[O-])cnc1N(CCO)CCO | – | – | – | – | –
Cc1ccc(NC(=O)CSc2nc3ccc(Nc4nc(N5CCOCC5)nc(N5CCOCC5)n4)cc3s2)cc1 | – | – | – | – | –
COc1cc([N+](=O)[O-])cc(/C=N/NC(=O)C(C)Nc2cccc3ccccc23)c1O (stereo not drawn) | – | – | – | 56 | 56
CCOC(=O)Cn1c(=NC(=O)C2COc3ccccc3O2)sc2cc(S(N)(=O)=O)ccc21 (stereo not drawn) | – | – | – | – | –
COc1ccc(/C=c2\sc3nc(=O)c(C)nn3c2=O)c(OC)c1 | – | – | 83 | – | –
COc1ccc(C(=O)O/N=C2\C(=O)N(C)c3ccccc32)cc1 | – | – | 59 | – | –
CSC(=S)N/N=C(\C)c1ccccc1 | 47 | – | 57 | – | –
Cc1ccc(C(c2cc(Cl)c3cccnc3c2O)N2CCN(C)CC2)cc1 (stereo not drawn) | – | – | 57 | – | –
NC(=O)c1c(NC(=O)c2ccc(N3C(=O)CCC3=O)cc2)sc2c1CCCC2 | – | – | – | – | –
CN(C)c1ccc(C(=O)/C=C/c2ccccc2)cc1 | – | – | – | – | 76
CCN1C(=O)/C(=C/C=C2\C=CN(CC)c3ccccc32)SC1=S | · | · | 53.1 | – | –
Nc1c(C(=O)NC2CC2)sc2nc3c(c(-c4ccco4)c12)CC/C3=C/c1ccco1 | · | · | 51 | – | –
SMILES | APJ antag | APJ agonist | CCR6 antag | CXCR6 block | EBI2 antag
COc1cc2c(cc1OC)C(c1ccc(-c3ccccc3Cl)o1)=NCC2 | – | – | – | – | 49
Cc1[nH]c2ccccc2c1/C=N/Nc1ccc([N+](=O)[O-])cc1S(=O)(=O)Nc1ccc(Cl)cc1 | – | – | 57 | 42 | –
O=C(NCCC1=CCCCC1)C1CCN(S(=O)(=O)c2ccccc2C(F)(F)F)CC1 | – | – | – | – | –
CCCn1c2ccccc2c2nnc(SCC(=O)Nc3ncccn3)nc21 | – | – | 63 | 43 | –
CC(C)(C)C(=O)/C(=C\c1ccc([N+](=O)[O-])cc1)n1cncn1 | 69.8 | – | · | · | ·
C=CCc1c(C)nc(SCC(=C)C)[nH]c1=O | – | – | – | – | –
COc1cc(/C=C2\SC(c3ccc(C)cc3)=NC2=O)cc(OC)c1OC | – | – | – | – | –
COc1ccc2c3n(nc2c1)CCN=C3c1cc(Cl)c(N)c(Cl)c1 | – | – | – | – | –
O=[N+]([O-])c1ccc(Nc2cccc(F)c2)nc1 | – | – | – | – | –
COC(=O)C[C@H]1CC[C@H](NC(=O)Nc2ccccc2OC)[C@@H](CO)O1 | · | · | · | · | –
COc1ccc(/C=C/C(=O)O)cc1S(=O)(=O)NCc1cccnc1 | – | – | – | – | –
O=[N+]([O-])c1ccc(O)c(/C=N/Nc2nn[nH]n2)c1 | – | – | · | 44 | –
CCSC1=NC(C)(C)C=C(/C=C/c2ccc(Cl)cc2Cl)N1 | – | – | 66 | – | –
COc1cccc(C(C)(O)c2nc(-c3cccc(NC(C)=O)c3)cs2)c1 (stereo not drawn) | · | · | · | – | –
O=C(O)c1ccc(-c2ccc(/C=N/Nc3ccc([N+](=O)[O-])cc3)o2)cc1 | – | – | – | – | –
N#C/C(=N\Nc1ccc([N+](=O)[O-])cc1)C(N)=S | 69 | – | 69 | 53 | –
C/C(N=Nc1nc2ccccc2s1)=N\Nc1ccccc1O | – | – | 65 | 50 | –
CC(=O)CC1OC(=O)C(Br)=C1NCc1ccccc1 (stereo not drawn) | – | – | 61 | – | –
Cc1cc(=O)[nH]c(N=N/C(=N/Nc2ccccc2C)c2ccccc2)n1 | – | – | – | – | –
CC(C)c1ccc(OCC(=O)NNC(=S)NC(=O)c2ccco2)c(Br)c1 | – | – | – | – | –
COCCn1c(SCC(=O)N2CCCC2=O)nnc1-c1ccncc1 | · | · | · | – | –
N#C/C(=C/c1ccc(N2CCCCCC2)o1)c1ccc(Cl)cc1 | – | – | – | – | 42.5
C=CCSc1nc2ccccc2n1C(=O)/C=C/c1cc(OC)c(OC)c(OC)c1 | – | – | – | – | 56
Cc1cc(C)nc(SCc2cc(=O)c(OC(=O)c3ccc(Cl)c([N+](=O)[O-])c3)co2)n1 | 57.9 | – | – | – | –
CC(C)C(=O)N1CCCC1(C)C(=O)Nc1ccc(F)cc1 (stereo not drawn) | · | · | · | – | –
CCc1ccc(N(CC(=O)NC)S(C)(=O)=O)cc1 | – | – | – | – | –
Cc1ccc(N2CC(C(=O)Nc3cccc(S(=O)(=O)N4CCOCC4)c3)CC2=O)cc1 (stereo not drawn) | · | · | · | – | –
O=C(Nc1ccc2c(c1)OCO2)C1CCCN1C(=O)Nc1ccccc1 (stereo not drawn) | – | – | – | – | –
